ChEMBL document CHEMBL1287793, “Green synthesis and biological evaluation of some novel azoles as antimicrobial agents” (2010)
Calls of active or inactive are those of the source. The calls are words filed in the database; no cut-off is given here.

What was measured:
Format in all cases: functional
[1] = test system: Staphylococcus aureus; assay: Antimicrobial activity against Staphylococcus aureus after 18 to 20 hrs at 37degC by disc diffusion method
Outline: (§1)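 Agar diffusion disc assay: bacterial inoculum of 1 × 10⁸ bacteria/mL spread on Mueller Hinton agar. 6 mm filter paper discs loaded with sample dissolved in DMSO. Chloramphenicol at 10 mcg/disc served as control. Plates incubated 18–20 h at 37 °C. Read-out was the zone of inhibition in mm.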

[2] = test system: Escherichia coli; assay: Antimicrobial activity against Escherichia coli after 18 to 20 hrs at 37degC by disc diffusion method; outline: as §1
[3] = test system: Bacillus subtilis; assay: Antimicrobial activity against Bacillus subtilis after 18 to 20 hrs at 37degC by disc diffusion method; outline: as §1
[4] = test system: Pseudomonas aeruginosa; assay: Antimicrobial activity against Pseudomonas aeruginosa after 18 to 20 hrs at 37degC by disc diffusion method; outline: as §1
[5] = test system: Aspergillus niger; assay: Antimicrobial activity against Aspergillus niger after 18 to 20 hrs at 37degC by disc diffusion method
Outline: (§2)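 Fungal inoculum of 1 × 10⁶/mL spread on potato dextrose agar. 6 mm filter paper discs received sample dissolved in DMSO. Nystatin at 100 U/disc was the antifungal control. Plates incubated 18–20 h at 37 °C, then the zone of inhibition was measured in mm.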

[6] = test system: Candida albicans; assay: Antimicrobial activity against Candida albicans after 18 to 20 hrs at 37degC by disc diffusion method; outline: as §2

Compound	diameter of the inhibition zone (DIZ) [1]	diameter of the inhibition zone (DIZ) [2]	diameter of the inhibition zone (DIZ) [3]	diameter of the inhibition zone (DIZ) [4]	diameter of the inhibition zone (DIZ) [5]	diameter of the inhibition zone (DIZ) [6]	inhibition zone (IZ) [5]
COc1c(F)c(F)cc2c(=O)c(-c3n[nH]c(=S)n3-c3ccccc3C)cn(C3CC3)c12	21.2 mm	inactive	inactive	inactive	20.8 mm	inactive	–
COc1c(F)c(F)cc2c(=O)c(-c3nnc(Nc4ccc(Cl)cc4)s3)cn(C3CC3)c12	21 mm	inactive	28 mm	inactive	inactive	22 mm	–
COc1ccc(-n2c(-c3cn(C4CC4)c4c(OC)c(F)c(F)cc4c3=O)n[nH]c2=S)cc1	23.4 mm	inactive	inactive	inactive	21.6 mm	inactive	–
COc1c(F)c(F)cc2c(=O)c(C(=O)NNC(=S)Nc3ccccc3)cn(C3CC3)c12	23.9 mm	24.1 mm	24.1 mm	24.2 mm	inactive	14.2 mm	–
COc1c(F)c(F)cc2c(=O)c(-c3n[nH]c(=S)n3-c3ccccc3)cn(C3CC3)c12	21 mm	inactive	inactive	inactive	19.9 mm	inactive	–
COc1c(F)c(F)cc2c(=O)c(C(=O)NNC(=S)Nc3ccccc3C)cn(C3CC3)c12	17.2 mm	18.5 mm	20.1 mm	20.1 mm	18 mm	–	–
COc1ccc(Nc2nnc(-c3cn(C4CC4)c4c(OC)c(F)c(F)cc4c3=O)s2)cc1	inactive	inactive	inactive	inactive	inactive	inactive	–
COc1c(F)c(F)cc2c(=O)c(-c3nnc(Nc4ccccc4C)o3)cn(C3CC3)c12	inactive	inactive	inactive	inactive	inactive	inactive	–
COc1c(F)c(F)cc2c(=O)c(-c3nnc(Nc4cccc(C)c4)s3)cn(C3CC3)c12	inactive	23.8 mm	inactive	27.1 mm	inactive	inactive	–
COc1c(F)c(F)cc2c(=O)c(-c3n[nH]c(=S)n3-c3cccc(C)c3)cn(C3CC3)c12	19.8 mm	inactive	inactive	inactive	21.8 mm	inactive	–
COc1c(F)c(F)cc2c(=O)c(C(=O)NNC(=S)Nc3cccc(C)c3)cn(C3CC3)c12	inactive	inactive	inactive	inactive	inactive	inactive	–
COc1c(F)c(F)cc2c(=O)c(C(=O)NNC(=S)Nc3ccc(Cl)cc3)cn(C3CC3)c12	15.9 mm	15 mm	15.1 mm	22.6 mm	inactive	inactive	–
COc1c(F)c(F)cc2c(=O)c(-c3nnc(Nc4ccccc4C)s3)cn(C3CC3)c12	inactive	inactive	inactive	inactive	inactive	inactive	–
COc1ccc(NC(=S)NNC(=O)c2cn(C3CC3)c3c(OC)c(F)c(F)cc3c2=O)cc1	14.3 mm	16.6 mm	15.3 mm	22.8 mm	inactive	inactive	–
COc1c(F)c(F)cc2c(=O)c(-c3nnc(Nc4ccc(Cl)cc4)o3)cn(C3CC3)c12	21.06 mm	inactive	24.6 mm	26.1 mm	–	22.5 mm	–
O=C(N[C@H](CO)[C@H](O)c1ccc([N+](=O)[O-])cc1)C(Cl)Cl [CHLORAMPHENICOL]	32.8 mm	29.14 mm	30.11 mm	24.68 mm	–	–	–
NYSTATIN	–	–	–	–	–	–	21.1 mm
COc1ccc(Nc2nnc(-c3cn(C4CC4)c4c(OC)c(F)c(F)cc4c3=O)o2)cc1	28 mm	inactive	26.7 mm	–	28.1 mm	25.3 mm	–
COc1c(F)c(F)cc2c(=O)c(-c3nnc(Nc4cccc(C)c4)o3)cn(C3CC3)c12	inactive	inactive	21 mm	inactive	inactive	inactive	–
COc1c(F)c(F)cc2c(=O)c(-c3n[nH]c(=S)n3-c3ccc(Cl)cc3)cn(C3CC3)c12	22.2 mm	inactive	inactive	inactive	21.5 mm	inactive	–
COc1c(F)c(F)cc2c(=O)c(-c3nnc(Nc4ccccc4)s3)cn(C3CC3)c12	17 mm	24 mm	27 mm	22 mm	26.1 mm	16.3 mm	–
COc1c(F)c(F)cc2c(=O)c(-c3nnc(Nc4ccccc4)o3)cn(C3CC3)c12	18.8 mm	inactive	25.4 mm	–	14.7 mm	–	–
